Compound activity: PubChem, Johns Hopkins Ion Channel Center
Rows were chosen to be rich in hits. Some 3.8% of all compounds tested hit in one or more screens of this group.
KCNK9 block – KCNK9 potassium channel inhibitors, primary screen, HEK293 cells, thallium flux; Potassium channel subfamily K member 9 (Homo sapiens), Q9NPC2; FluxOR thallium flux fluorescence; stronger effect = lower value; B-score at 10 µM; 310,000 tested, 1.2% active;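 active means ratio B-score over 3 SD below the library mean, with starting fluorescence within 5 SD of its mean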;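 further: negative B-score means less thallium flux so channel inhibition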
Kir21 block – inhibitors of mouse Kir2.1 inward-rectifier potassium channel; HEK293-Kir2.1, FluxOR thallium flux fluorescence; stronger effect = lower value; 310,000 tested, 0.85% active; B-score at 10 µM;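 active means fluorescence ratio B-score at or below minus 3 SD of library scores, with starting-brightness B-score within 2 SD, cut at about -4.2 in these data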;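 further: channel flux triggered by added potassium and thallium sulfate stimulus; B-score of peak minus minimum fluorescence over baseline after thallium stimulus; more negative B-score means stronger Kir2.1 block with less thallium influx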
KCNK3 block – human KCNK3 channel inhibitors, primary screen, CHO cells, FluxOR thallium flux, B-score; Potassium channel subfamily K member 3 (Homo sapiens), O14649; FluxOR fluorescence; stronger effect = lower value; B-score at 10 µM; 340,000 tested, 0.84% active; AID 602410, 2012;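 active means B-score under library mean minus 4 SD, starting fluorescence ratio at most library mean plus 5 SD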;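 further: more negative B-score means stronger inhibition of thallium flux through KCNK3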
KCNQ1 pot – potentiators or activators of KCNQ1 channel, primary screen, cell-based, thallium flux, high-throughput; B-score at 10 µM; CHO-K1 KCNQ1, thallium flux FluxOR fluorescence; stronger effect = higher value; Potassium voltage-gated channel subfamily KQT member 1 (Homo sapiens), P51787; 310,000 tested, 0.35% active;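 active means fluorescence ratio B-score, a plate-corrected score, at least three library SD, with initial intensity B-score within 5 SD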
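Doses: Single concentration per compound, DMSO matched to controls | Test system: KCNQ1-transfected CHO-K1 cells | Timing: 90 min dye loading and 20 min compound exposure, both at room temperature | Measured by: Kinetic FluxOR thallium fluorescence, 10-s 1-Hz baseline, 110-s post-stimulus read | Medium: Assay buffer with matched DMSO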
hERG protect – hERG rescue from dofetilide block, primary screen, cell-based, CHO-hERG, FluxOR thallium flux, dofetilide IC70. Voltage-gated inwardly rectifying potassium channel KCNH2 (Homo sapiens), Q12809. dofetilide IC70 present. activation (rescue from dofetilide block), less the hit threshold, % at 10 µM. 310,000 tested, 0.51% active. AID 1511, 2009;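 active means activation above the mean of controls blocked by dofetilide plus 5 SD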;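 further: thallium influx through hERG after potassium depolarization seen as dye fluorescence rise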
Target sequence (Q12809 whole entry, looked up): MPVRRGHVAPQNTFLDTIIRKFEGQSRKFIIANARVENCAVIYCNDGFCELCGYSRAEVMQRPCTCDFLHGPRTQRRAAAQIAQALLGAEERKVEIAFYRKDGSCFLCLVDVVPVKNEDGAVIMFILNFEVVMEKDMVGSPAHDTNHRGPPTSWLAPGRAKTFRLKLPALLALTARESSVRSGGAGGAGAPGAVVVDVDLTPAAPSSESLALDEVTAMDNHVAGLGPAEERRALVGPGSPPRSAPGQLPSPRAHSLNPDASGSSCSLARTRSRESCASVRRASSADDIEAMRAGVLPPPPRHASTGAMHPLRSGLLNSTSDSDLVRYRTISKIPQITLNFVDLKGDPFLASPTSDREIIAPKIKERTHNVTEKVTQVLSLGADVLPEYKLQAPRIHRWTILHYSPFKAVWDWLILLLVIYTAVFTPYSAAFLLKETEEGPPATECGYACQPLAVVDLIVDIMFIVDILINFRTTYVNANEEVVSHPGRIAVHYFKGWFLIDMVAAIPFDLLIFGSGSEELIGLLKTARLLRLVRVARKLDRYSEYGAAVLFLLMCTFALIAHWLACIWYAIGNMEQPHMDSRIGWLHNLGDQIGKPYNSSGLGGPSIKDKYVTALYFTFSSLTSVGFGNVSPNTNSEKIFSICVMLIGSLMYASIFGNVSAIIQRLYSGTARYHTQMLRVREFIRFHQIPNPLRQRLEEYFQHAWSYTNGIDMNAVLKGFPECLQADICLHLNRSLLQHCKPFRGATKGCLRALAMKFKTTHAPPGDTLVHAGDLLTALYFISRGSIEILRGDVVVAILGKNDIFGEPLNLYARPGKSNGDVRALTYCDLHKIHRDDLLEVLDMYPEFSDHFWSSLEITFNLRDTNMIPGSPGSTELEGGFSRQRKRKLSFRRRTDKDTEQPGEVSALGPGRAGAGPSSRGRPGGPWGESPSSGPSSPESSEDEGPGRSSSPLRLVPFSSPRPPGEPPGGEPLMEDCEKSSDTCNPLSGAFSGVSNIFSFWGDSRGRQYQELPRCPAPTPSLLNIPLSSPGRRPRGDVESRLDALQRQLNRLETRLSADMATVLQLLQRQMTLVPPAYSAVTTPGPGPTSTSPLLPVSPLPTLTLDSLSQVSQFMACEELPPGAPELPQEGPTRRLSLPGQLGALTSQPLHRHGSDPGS
KCNQ1 block – inhibitors of human KCNQ1 channel, primary screen, cell-based, thallium flux, high-throughput; CHO-K1 KCNQ1, FluxOR thallium flux fluorescence; stronger effect = higher value; B-score at 10 µM; 310,000 tested, 1.3% active; AID 2642, 2010;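 active means compounds whose thallium flux B-score, printed positive for inhibition, exceeds three library SD while starting fluorescence stays within three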;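 further: channel opened by potassium depolarization with thallium stimulus after 20 min compound exposure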
KCNK9 block conf – KCNK9 potassium channel inhibitors, confirmation, HEK293 cells, thallium flux, duplicate; shares compounds with KCNK9 block; FluxOR thallium flux fluorescence; inhibition, % at 10 µM; 4,900 tested, 43% active; AID 492992, 2010;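 active means thallium signal inhibited by more than 5 SD of the compound-free buffer control wells, on both duplicate plates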;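 further: 0% = assay buffer control wells without compound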
Kir2-1 spec – mouse Kir2.1 channel inhibition, confirmation, selectivity assay for KCNK9 modulator project, cell-based, HEK293, thallium flux; shares compounds with KCNK9 block; Kir2.1 cells, FluxOR thallium flux fluorescence; inhibition, % at 10 µM; 4,900 tested, 4% active; AID 492993, 2010;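 active means thallium signal drop more than 5 SD beyond the mean of the no-compound control wells, seen in both duplicate plates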;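 further: signal is fluorescence rise after thallium addition divided by baseline fluorescence; plate controls were assay buffer only for no effect and full block by chlorpromazine control for full effect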
HEK293 Tl ctr – thallium flux in non-induced HEK293 cells, confirmation, counter-screen for KCNK9 inhibitor project, cell-based, second counter screen, non-induced KCNK9-HEK293. AID 492997, 2010. shares compounds with KCNK9 block. 4,900 tested, 40% active. inhibition, % at 10 µM. FluxOR thallium flux;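 active means thallium signal drop beyond 5 SD of the untreated control mean, on both duplicate plates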;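 further: plate controls were buffer only IC0 wells for no effect and SID17386958 at its maximal inhibitory level for full effect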
* marks the source's active call; other numbers are inactive results; i = inactive; . = no result shown.

SMILES	KCNK9 block	Kir21 block	KCNK3 block	KCNQ1 pot	hERG protect	KCNQ1 block	KCNK9 block conf	Kir2-1 spec	HEK293 Tl ctr
COC(=O)/C(=C\C=C\c1ccccc1)NC(=O)c1ccccc1	i	-1.6	i	i	-6	i	.	.	.
COc1cccc(OC)c1OCCCN1CCC(Cc2ccccc2)CC1	i	-1.4	i	i	-10	i	i	i	i
C/C(=N/OC(=O)c1ccccc1Br)c1ccc(C)cc1	-12*	0.82	i	i	-11	i	58%*	i	34%*
O=C(NN1C(=O)C2C3C=CC(C3)C2C1=O)c1cccc(Cl)c1 (stereo not given)	i	-0.29	i	i	-6	i	.	.	.
CCOc1ccc(NC(=O)c2ccco2)cc1	i	0.03	i	i	2	i	.	.	.
CCCCn1c(-c2csc(CC)c2)n[nH]c1=S	i	-1.1	i	i	-8	i	.	.	.
CCOC(=O)COc1ccc(/C=C2/SC(=Nc3ccccc3)N(Cc3cccnc3)C2=O)cc1OC	i	1.3	i	i	-13	i	i	i	i
COc1ccc(OC)c(-c2csc(NC(=O)C3c4ccccc4Oc4ccccc43)n2)c1	-9.1*	-0.06	i	i	-3	i	36%*	i	32%*
O=C(CNC(=O)c1sc2ccccc2c1Cl)NC1CC1	i	-0.05	i	i	-10	i	.	.	.
COC(=O)/C(=C\c1ccc2c(c1)c1ccccc1n2C)NC(=O)c1ccccc1	-9.6*	-0.38	i	i	-9	i	36%*	i	i
COc1ccc2oc(=O)c(-c3csc(Nc4cccc(O)c4)n3)cc2c1	-15*	1.4	i	i	-17	11*	66%*	i	28%*
CCC(C(=O)N1CCN(c2cccc(Cl)c2)CC1)c1ccccc1 (stereo not given)	-11*	0.15	-11*	i	-8	i	50%*	i	32%*
CCC(=O)N(CCC(Cc1ccccc1)c1ccco1)Cc1ccco1 (stereo not given)	-9.9*	-12*	i	i	-23	i	46%*	50%*	36%*
CCOC(=O)[C@@H]1[C@H]2COc3cc(OC)ccc3[C@H]2N2C(=O)N(c3cccc(F)c3)C(=O)[C@@]12C	.	.	i	.	.	.	.	.	.
COc1ccc(/C=C/C(=O)O)cc1S(=O)(=O)N1CCc2ccccc21	i	-0.28	i	i	-10	i	.	.	.
Cc1ccc(Cn2cccc2C2=NC(C)CO2)cc1 (stereo not given)	i	-0.3	i	i	-6	i	.	.	.
Cc1cc(C)c(S(=O)(=O)c2ccccc2C)c(OCC(C)(C)C)n1	-10*	-1.6	i	i	-8	i	44%*	i	53%*
Cc1cccc(Oc2ccc(S(=O)(=O)N3CCCCC3)cc2N)c1	-10*	0.65	i	i	-23	i	50%*	i	31%*
COc1ccc(S(=O)(=O)N2CCOCC2)cc1NC(=O)COC(=O)C1CC2CCCC(C1)C2=O (stereo not given)	i	1.2	i	i	-5	i	.	.	.
CNc1nc(SCc2ccccc2Cl)nc2c1CCCC2	-11*	3.5	i	i	-8	i	28%*	i	38%*
COc1ccc(NC(C#N)c2ccccc2OCc2ccccc2)cc1 (stereo not given)	-8.3*	0.28	i	i	-7	i	i	i	24%*
O=C(NCC(=O)N1CCN(C(c2ccccc2)c2ccccc2)CC1)c1ccc(Br)o1	i	-0.85	i	i	-3	i	.	.	.
COc1ccc(-n2nc(C(=O)NCC(=O)N3CCC(C)CC3)c3ccccc3c2=O)cc1Cl	i	0.5	i	i	-8	i	i	i	i
CC(C)N(Cc1nc(-c2ccc(Cl)cc2)no1)C(=O)C12CC3CC(CC(C3)C1)C2	i	0.08	i	i	-10	i	i	i	i
CC(=O)c1ccc(NC(=O)Nc2cccc3ccccc23)cc1	i	-0.6	i	i	-13	i	.	.	.
SMILES	KCNK9 block	Kir21 block	KCNK3 block	KCNQ1 pot	hERG protect	KCNQ1 block	KCNK9 block conf	Kir2-1 spec	HEK293 Tl ctr
C/C=C(\C)CN1CCC(Oc2ccc(C(=O)NCc3ccccn3)cc2)CC1	i	1.1	i	i	-5	i	.	.	.
Cc1ccc(-c2nc(NC(=O)CSc3cc(C)c4ccccc4n3)ns2)cc1	i	-0.52	i	i	-6	i	.	.	.
CC1CCN(Cc2c(C(=O)N/N=C/c3ccc(OC(C)C)cc3)nnn2-c2nonc2N)CC1	i	0.3	i	i	-15	i	i	i	i
COc1cc(CN2CCCC(N3CCN(c4ccccc4C)CC3)C2)cc(Cl)c1O (stereo not given)	i	1.3	i	i	-7	i	i	i	i
Fc1ccc(C(c2nnnn2C2CCCC2)N(Cc2ccco2)CC2CCCO2)cc1 (stereo not given)	i	-0.91	i	i	-4	i	.	.	.
Cc1cccc(C2NC(c3cccc(C)c3)C([N+](=O)[O-])C(C)(C)C2[N+](=O)[O-])c1 (stereo not given)	i	0.65	i	i	-1	i	i	i	i
Cc1ccc(N(Cc2ccc([N+](=O)[O-])cc2)C(=O)c2ccco2)cc1C	-13*	-3.8	i	i	-12	i	56%*	i	42%*
Cc1ccc(C(=O)OCC(=O)NC2CCCC(C)C2C)cc1S(=O)(=O)N1CCCCC1 (stereo not given)	.	.	i	.	.	.	.	.	.
